Measured values as given in ChEMBL document CHEMBL2040850, “Indole based cyclooxygenase inhibitors: synthesis, biological evaluation, docking and NMR screening” (Eur J Med Chem, 2012).
Active and inactive are the calls of the source. The calls are words filed in the database; no cut-off is given here.

Columns and labels:
[1] = target: Prostaglandin G/H synthase 2 (Homo sapiens) (UniProt P35354); assay: Inhibition of human COX2 assessed as PGE2 formation at 100 uM by enzyme immunoassay
[2] = target: T1, Prostaglandin G/H synthase 2 (Ovis aries) (UniProt P79208); assay: Reversible binding affinity to sheep placenta COX2 at 300 uM by STD-NMR spectroscopy
T1 sequence (whole entry): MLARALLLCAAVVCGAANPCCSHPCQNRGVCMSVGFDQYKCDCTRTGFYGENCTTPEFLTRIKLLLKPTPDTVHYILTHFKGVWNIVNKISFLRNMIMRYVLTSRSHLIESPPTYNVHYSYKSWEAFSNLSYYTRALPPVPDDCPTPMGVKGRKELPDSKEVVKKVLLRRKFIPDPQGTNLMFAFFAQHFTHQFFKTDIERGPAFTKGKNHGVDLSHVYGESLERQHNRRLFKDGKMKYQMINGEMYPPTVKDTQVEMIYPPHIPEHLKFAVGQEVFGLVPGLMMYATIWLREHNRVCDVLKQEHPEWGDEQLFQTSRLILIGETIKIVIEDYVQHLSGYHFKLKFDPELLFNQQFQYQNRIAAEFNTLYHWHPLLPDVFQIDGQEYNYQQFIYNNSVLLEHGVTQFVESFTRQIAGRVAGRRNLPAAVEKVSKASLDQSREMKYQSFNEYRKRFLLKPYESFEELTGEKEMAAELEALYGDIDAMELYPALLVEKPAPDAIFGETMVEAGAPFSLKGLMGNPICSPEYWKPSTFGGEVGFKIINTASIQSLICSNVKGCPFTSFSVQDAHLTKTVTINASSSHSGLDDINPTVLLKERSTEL
Method in brief: (§1)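 STD-NMR of ligand binding to COX-1 (ram seminal vesicle) or COX-2 (sheep placenta) in 80 mM Tris–HCl pH 8.0 with 0.1% Tween 20 and 300 µM DDC. Final mixture was about 3 µM enzyme and 300 µM ligand, added from a 2 mM DMSO-d6 stock. Protein irradiated at -300 Hz with 51 shaped 90° pulses (2.5 s total saturation), 20 ms spin-lock filter, 1024 transients.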

[3] = target: Prostaglandin G/H synthase 1 (Ovis aries) (UniProt P05979); assay: Inhibition of ovine COX1 assessed as PGE2 formation at 50 uM by enzyme immunoassay
[4] = target: T2, Prostaglandin G/H synthase 2 (Homo sapiens) (UniProt P35354); assay: Inhibition of recombinant human COX2 assessed as PGF2alpha formation at 50 uM by enzyme immunoassay
T2 sequence (whole entry): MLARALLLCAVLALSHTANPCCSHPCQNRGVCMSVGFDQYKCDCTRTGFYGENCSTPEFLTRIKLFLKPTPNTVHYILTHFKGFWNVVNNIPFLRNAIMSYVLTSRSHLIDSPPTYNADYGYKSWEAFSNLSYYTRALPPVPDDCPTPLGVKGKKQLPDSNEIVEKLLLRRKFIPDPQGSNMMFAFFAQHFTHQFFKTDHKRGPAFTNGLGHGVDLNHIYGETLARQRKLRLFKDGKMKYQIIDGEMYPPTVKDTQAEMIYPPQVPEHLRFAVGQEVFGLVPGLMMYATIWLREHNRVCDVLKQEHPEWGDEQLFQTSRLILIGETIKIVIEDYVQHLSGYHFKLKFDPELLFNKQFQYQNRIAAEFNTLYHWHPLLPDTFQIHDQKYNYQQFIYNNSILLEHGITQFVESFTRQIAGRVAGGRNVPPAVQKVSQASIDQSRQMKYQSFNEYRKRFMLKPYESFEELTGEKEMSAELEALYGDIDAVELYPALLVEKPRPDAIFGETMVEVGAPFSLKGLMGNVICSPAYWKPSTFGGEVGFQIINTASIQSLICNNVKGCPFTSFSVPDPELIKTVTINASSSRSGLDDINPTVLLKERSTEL

[5] = target: Prostaglandin G/H synthase 2 (Homo sapiens) (UniProt P35354); assay: Inhibition of recombinant human COX2 assessed as PGE2 formation at 100 uM by enzyme immunoassay
[6] = target: T3, Prostaglandin G/H synthase 1 (Ovis aries) (UniProt P05979); assay: Reversible binding affinity to ram seminal vesicle COX1 at 300 uM by STD-NMR spectroscopy
T3 sequence (whole entry): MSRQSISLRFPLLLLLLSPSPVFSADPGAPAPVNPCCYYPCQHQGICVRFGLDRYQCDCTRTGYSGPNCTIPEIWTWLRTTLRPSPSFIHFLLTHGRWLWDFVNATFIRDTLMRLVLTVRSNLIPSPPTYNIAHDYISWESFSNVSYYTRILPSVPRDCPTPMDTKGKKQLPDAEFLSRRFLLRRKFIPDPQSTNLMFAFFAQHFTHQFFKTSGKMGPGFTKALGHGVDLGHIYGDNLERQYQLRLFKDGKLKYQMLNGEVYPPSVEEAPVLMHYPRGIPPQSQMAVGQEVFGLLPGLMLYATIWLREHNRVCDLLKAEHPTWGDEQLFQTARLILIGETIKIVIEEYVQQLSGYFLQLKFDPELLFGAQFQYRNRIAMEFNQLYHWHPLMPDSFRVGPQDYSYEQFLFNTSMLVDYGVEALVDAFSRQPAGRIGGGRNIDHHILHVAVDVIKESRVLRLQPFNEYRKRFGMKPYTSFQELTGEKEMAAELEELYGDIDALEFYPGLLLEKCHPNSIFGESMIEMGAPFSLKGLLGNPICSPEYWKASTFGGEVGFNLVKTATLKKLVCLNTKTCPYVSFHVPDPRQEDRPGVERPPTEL
Method in brief: as §1

[7] = target: T3, Prostaglandin G/H synthase 1 (Ovis aries); settings: 1 uM

inhibition [1] [%]	inhibition [3] [%]	inhibition [4] [%]	SMILES	other results
26			CS(=O)(=O)c1ccc2[nH]cc(Cc3ccc(Br)cc3)c2c1	
	18		NS(=O)(=O)c1ccc2[nH]c(Cc3ccc(F)cc3)c(Cc3ccc(F)cc3)c2c1	Activity [2]: Active
23	11		CS(=O)(=O)c1ccc2c(c1)c(Cc1ccc(Cl)cc1)cn2C=CCC(F)(F)F (mixture of isomers)	
15	12	23	CS(=O)(=O)c1ccc2c(c1)c(Cc1ccc(Br)cc1)cn2CC(O)CC(F)(F)F (stereo not given)	
19	20	21	CS(=O)(=O)c1ccc2c(c1)c(Cc1ccc(Br)cc1)cn2C=CCC(F)(F)F (mixture of isomers)	
	25	24	CS(=O)(=O)c1ccc2[nH]c(Cc3ccc(Cl)cc3)c(Cc3ccc(Cl)cc3)c2c1	inhibition [5]: inactive
20	40	32	NS(=O)(=O)c1ccc2[nH]cc(Cc3ccc(F)cc3)c2c1	Activity [6]: Active
34	8	20	CS(=O)(=O)c1ccc2c(c1)c(Cc1ccc(Cl)cc1)cn2CC(O)CC(F)(F)F (stereo not given)	
			COc1ccc2c(c1)c(CC(=O)O)c(C)n2C(=O)c1ccc(Cl)cc1	inhibition [7]: 46%
9	14		CS(=O)(=O)c1ccc2c(c1)c(Cc1ccc(F)cc1)cn2CC(O)CC(F)(F)F (stereo not given)	
18	8	12	CS(=O)(=O)c1ccc2c(c1)c(Cc1ccc(F)cc1)cn2C=CCC(F)(F)F (mixture of isomers)	
			CS(=O)(=O)c1ccc2[nH]c(Cc3ccc(F)cc3)c(Cc3ccc(F)cc3)c2c1	inhibition [5]: inactive
27	11	22	NS(=O)(=O)c1ccc(Cc2c[nH]c3ccc(Br)cc23)cc1	
	19	23	NS(=O)(=O)c1ccc2[nH]cc(Cc3ccc(Br)cc3)c2c1	
	35		NS(=O)(=O)c1ccc2[nH]c(Cc3ccc(Br)cc3)c(Cc3ccc(Br)cc3)c2c1	
			CS(=O)(=O)c1ccc2[nH]c(Cc3ccc(Br)cc3)c(Cc3ccc(Br)cc3)c2c1	inhibition [5]: inactive
31	21	32	NS(=O)(=O)c1ccc2[nH]cc(Cc3ccc(Cl)cc3)c2c1	
	41		NS(=O)(=O)c1ccc2[nH]c(Cc3ccc(Cl)cc3)c(Cc3ccc(Cl)cc3)c2c1	
24			CS(=O)(=O)c1ccc2[nH]cc(Cc3ccc(Cl)cc3)c2c1	
